# Active and inactive are the calls of the source. The rule behind the calls is not given here. Where a SMILES comes first, the peptide text is derived from it. [ ]: non-standard residue; d: D form. The star is where a group is joined. Cbz = O=C(OCc1ccccc1)*
# Key:
# [1] = Inhibition of proteasomal turnover of p97-independent ODD-luciferase reporter substrate in human HeLa cells incubated for 120 mins by luciferase reporter gene assay; type: functional, cell-based; details: 2 h
# In short: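 HeLa cells co-expressing UbG76V-GFP and ODD-Luc were seeded at 5000/well in clear DMEM with 2.5% FBS. They were pretreated with 4 μM MG132 for 60 min at 37 °C, washed with PBS, then given cycloheximide plus compound for 120 min at 37 °C and washed. GFP was read by high-content confocal imaging, then luminescence after 10 min with D-luciferin at r.t. IC50 was fitted from quadruplicates.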
# [2] = target: T1, Transitional endoplasmic reticulum ATPase (Homo sapiens, UniProt P55072); test: Inhibition of His6-tagged p97 (unknown origin) expressed in Escherichia coli BL21 (DE3) assessed as reduction in ATPase activity measured after 60 mins by biomol green reagent based assay
# In short: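 His6-p97 expressed in E. coli BL21(DE3), purified by Ni-NTA and gel filtration (500–600 kDa fractions, ≥95% pure). Phosphate read by Biomol Green at 635 nm. Eight-dose titrations; IC50 from six replicates. Thiol tests added DTT or cysteine during preincubation.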
# Target sequence in this assay (P55072 whole entry): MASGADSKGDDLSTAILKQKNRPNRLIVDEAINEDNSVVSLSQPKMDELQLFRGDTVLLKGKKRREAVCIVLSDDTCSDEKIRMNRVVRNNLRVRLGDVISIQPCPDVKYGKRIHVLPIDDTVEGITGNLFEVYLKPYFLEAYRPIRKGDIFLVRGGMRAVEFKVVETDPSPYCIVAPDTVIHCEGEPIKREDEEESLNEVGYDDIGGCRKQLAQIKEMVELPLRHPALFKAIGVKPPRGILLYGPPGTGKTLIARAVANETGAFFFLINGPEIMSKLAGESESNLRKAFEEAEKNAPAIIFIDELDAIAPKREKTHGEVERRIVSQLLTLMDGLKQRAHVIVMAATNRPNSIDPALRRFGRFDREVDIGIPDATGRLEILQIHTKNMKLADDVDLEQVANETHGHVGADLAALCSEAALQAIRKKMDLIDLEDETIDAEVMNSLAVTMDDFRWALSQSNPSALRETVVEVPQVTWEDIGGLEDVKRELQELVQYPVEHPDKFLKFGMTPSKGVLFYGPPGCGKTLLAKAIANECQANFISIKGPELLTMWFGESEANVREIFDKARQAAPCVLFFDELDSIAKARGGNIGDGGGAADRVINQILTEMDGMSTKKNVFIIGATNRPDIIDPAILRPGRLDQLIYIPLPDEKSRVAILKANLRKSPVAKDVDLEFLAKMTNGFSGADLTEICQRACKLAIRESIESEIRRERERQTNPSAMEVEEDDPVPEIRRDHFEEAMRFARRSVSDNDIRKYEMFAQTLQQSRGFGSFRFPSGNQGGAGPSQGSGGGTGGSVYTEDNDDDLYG
# [3] = target: T1, Transitional endoplasmic reticulum ATPase; test: Inhibition of p97 in human HeLa cells assessed as reduction in proteasomal turnover of p97-dependent reporter substrate UbG76V-GFP incubated for 120 mins by GFP fluorescence imaging
# Target sequence in this assay (P55072 whole entry): as above
# [4] = Inhibition of yeast Cdc48 T532C mutant assessed as reduction in ATPase activity measured after 60 mins by biomol green reagent based assay; design: species or system Saccharomyces cerevisiae
# In short: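 Yeast Cdc48 ATPase activity with 200 μM ATP in Tris pH 7.4 buffer containing MgCl2, EDTA, TCEP and Triton X-100, 60 min at room temperature. Biomol Green read at 635 nm. Eight-dose titration; IC50 from six replicates.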
# [5] = target: T1, Transitional endoplasmic reticulum ATPase; test: Irreversible inhibition of p97 in human HeLa cells assessed as reduction in p97-dependent reporter substrate UbG76V-GFP degradation preincubated followed by washout and measured after 17 hrs by luciferase reporter gene assay; type: cell-based; details: in the assay text read “GFP fluorescence assay” for “luciferase reporter gene assay”
# In short: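 HeLa cells expressing UbG76V-GFP/ODD-Luc, 5000 cells/well in DMEM with 2.5% FBS. Pretreated with 4 μM MG132 for 60 min at 37 °C, PBS-washed, then given cycloheximide plus compound for 120 min. After washout, GFP decay followed in cycloheximide for an additional 17 h. GFP read by high-content imaging; luciferase read with D-luciferin; quadruplicates.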
# Target sequence in this assay (P55072 2-806 limits assumed): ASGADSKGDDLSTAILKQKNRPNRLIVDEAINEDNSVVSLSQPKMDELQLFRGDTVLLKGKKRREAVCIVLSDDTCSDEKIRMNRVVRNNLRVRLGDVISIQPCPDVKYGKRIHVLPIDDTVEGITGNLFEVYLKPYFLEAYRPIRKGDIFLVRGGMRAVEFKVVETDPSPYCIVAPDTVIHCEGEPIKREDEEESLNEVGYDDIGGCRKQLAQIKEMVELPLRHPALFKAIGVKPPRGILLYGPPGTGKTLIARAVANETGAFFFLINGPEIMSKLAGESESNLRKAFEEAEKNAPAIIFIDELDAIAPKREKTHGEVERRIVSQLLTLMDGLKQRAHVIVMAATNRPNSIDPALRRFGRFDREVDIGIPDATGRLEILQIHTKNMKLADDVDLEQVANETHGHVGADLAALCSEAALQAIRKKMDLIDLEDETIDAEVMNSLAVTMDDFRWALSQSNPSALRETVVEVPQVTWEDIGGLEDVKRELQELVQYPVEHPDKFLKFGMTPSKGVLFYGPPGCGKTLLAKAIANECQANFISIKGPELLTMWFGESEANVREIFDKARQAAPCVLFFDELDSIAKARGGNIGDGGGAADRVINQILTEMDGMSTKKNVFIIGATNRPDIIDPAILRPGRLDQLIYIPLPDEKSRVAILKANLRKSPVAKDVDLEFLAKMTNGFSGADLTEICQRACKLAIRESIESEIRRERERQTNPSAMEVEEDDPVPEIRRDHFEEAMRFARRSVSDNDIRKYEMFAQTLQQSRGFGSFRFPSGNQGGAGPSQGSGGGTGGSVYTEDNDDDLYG
# [6] = Selectivity ratio of IC50 for antiproliferative activity against NMS-873-resistant human HCT-116 cells to IC50 for antiproliferative activity against human HCT-116 cells; type: functional
SMILES,IC50 [1] [µM],IC50 [2] [µM],IC50 [3] [µM],IC50 [4] [µM],inhibition [5],Selectivity ratio [6]
O=[N+]([O-])/C=C/c1ccc2c(c1)OCO2,3.9,1.7,1.6,,,
Cc1ccc(-c2c(C(=O)CCl)n(CCCO)c3ncnc(N)c23)cc1,4,3.9,5.8,,,
CC(C)(C)n1nc(-c2ccc3ccccc3c2)c2c(N)ncnc21,> 30,> 100,> 30,> 100,,
CC(C)C[C@@H](C=O)NC(=O)[C@@H](CC(C)C)NC(=O)[C@H](CC(C)C)NC(=O)OCc1ccccc1 (Cbz-Leu-[dL]-Leu-aldehyde),,,,,inactive,
CC(C)(C)n1nc(-c2ccccc2)c2c(N)ncnc21,> 30,> 100,> 30,> 100,,
CCC(=O)Oc1ccc(/C=C/[N+](=O)[O-])cc1OC,1.6,3.4,4.3,,,
COc1cc(/C=C/[N+](=O)[O-])ccc1O,5,13,6.8,,,
Cc1cc(OCc2nnc(SC3CCCC3)n2-c2cccnc2)ccc1-c1ccc(S(C)(=O)=O)cc1,,,,,,4.5
C=CC(=O)N(C(=O)C=C)c1ncnc2c1c(-c1ccc3ccccc3c1)nn2C(C)(C)C,> 30,1.3,2.5,22,,
C=CC(=O)Nc1ccc2ncnc(Nc3ccc(-c4ccccc4)cc3)c2c1,11,10,18,,,
Cc1ccc(C(=O)C#Cc2ccccc2)cc1,5.2,0.2,3.4,,,
COc1cc(/C=C/[N+](=O)[O-])ccc1OC(C)=O,2.3,3.6,5.7,,,
CC(C)(C)n1nc(-c2ccc(-c3ccccc3)cc2)c2c(N)ncnc21,> 30,> 50,> 30,,,
C=CC(=O)N(C(=O)C=C)c1ncnc2c1c(-c1ccccc1)nn2C(C)(C)C,> 30,1.1,5.4,26,,
C=CC(=O)N(C(=O)C=C)c1ncnc2c1c(-c1ccc(-c3ccccc3)cc1)nn2C(C)(C)C,> 30,0.9,6.1,,,
C=CC(=O)Nc1ncnc2c1c(-c1ccc3ccccc3c1)nn2C(C)(C)C,> 30,3,2,24,,
CC1(C)C(N(O)C(=O)Nc2ccc(Cl)cc2)N(c2ccc(Cl)cc2)C(=O)N1CC(=O)N/N=C/C=C/c1ccc([N+](=O)[O-])o1 (stereo not given),,> 30,3.7,,,
O=[N+]([O-])/C=C/c1cccc([N+](=O)[O-])c1,4,1.2,1.7,,,
O=[N+]([O-])/C=C/c1ccc(F)c(Br)c1,2,1.7,1.8,,,
O=[N+]([O-])/C=C/c1cccnc1,3,0.7,2.9,,,
C=CC(=O)Nc1ncnc2c1c(-c1ccc(-c3ccccc3)cc1)nn2C(C)(C)C,> 30,2.8,2.1,,,
CNc1ncnc2c1c(-c1ccc3ccccc3c1)nn2C(C)(C)C,> 30,> 50,> 30,,,
O=[N+]([O-])/C=C/c1c(F)c(F)c(F)c(F)c1F,2.1,2.4,2.7,,,
COc1ccc(/C=C/[N+](=O)[O-])cc1OC,1.8,3.1,1.9,,,
O=C(O)/C=C/c1ccc2c(c1)OCO2,> 30,> 30,> 30,,,
Cc1ccc(-c2c(C(=O)CF)n(CCCO)c3ncnc(N)c23)cc1,39,> 30,47,,,
COc1cc(/C=C/[N+](=O)[O-])ccc1OC(=O)c1ccccc1,10,2,5.7,,,
CC(C)(C)n1nc(-c2ccccc2)c2c(NC(=O)CCl)ncnc21,> 30,4.5,31,35,,

# From ChEMBL document CHEMBL4732155 (Eur J Med Chem, 2021)
